pIC50: −log10 of the molar value. Calls of active or inactive are those of the source. The rule behind the calls is not given here.
Legend:
[1] = biological target: Cyclin-dependent kinase 2 (Homo sapiens) (UniProt P24941); test: Inhibition of CDK2 in human G361 cells assessed as reduction in phosphorylation of RNA polymerase 2 at C-terminus at 0.1 to 1 uM incubated for 24 hrs by immunoblotting analysis; type: cell-based; conditions: G-361
How it was run: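 Treated G361 cells were lysed in Laemmli buffer, run on SDS-PAGE and blotted to nitrocellulose. Blots were probed overnight with antibodies to RNA polymerase II phosphorylated at S5 and S2, and to total RNA polymerase II (ARNA-3). Peroxidase secondaries were then applied and signal was detected by ECL with a CCD camera.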

[2] = biological target: Cyclin-dependent kinase 4 (Homo sapiens, UniProt P11802); test: Inhibition of CDK4 (unknown origin)
[3] = biological target: Cyclin-dependent kinase 2/cyclin E1 (Homo sapiens, UniProt P24941); test: Inhibition of CDK2/Cyclin E (unknown origin) expressed in sf9 cells using histone H1 as substrate in presence of [gamma33P]-ATP; type: cell-based
[4] = biological target: Cyclin-dependent kinase 1 (Homo sapiens, UniProt P06493); test: Inhibition of CDK1 (unknown origin)
[5] = biological target: Calcium/calmodulin-dependent protein kinase kinase 2 (Homo sapiens) (UniProt Q96RR4); test: Inhibition of recombinant CAMKKB (unknown origin) assessed as residual activity at 1 uM relative to control
[6] = biological target: Serine/threonine-protein kinase PAK 4 (Homo sapiens) (UniProt O96013); test: Inhibition of recombinant PAK4 (unknown origin) assessed as residual activity at 1 uM relative to control
[7] = biological target: Calcium/calmodulin-dependent protein kinase type 1 (Homo sapiens) (UniProt Q14012); test: Inhibition of recombinant CAMK1 (unknown origin) assessed as residual activity at 1 uM relative to control
K562 = test: Cytotoxicity against human K562 cells assessed as reduction in cell viability after 72 hrs by calcein AM staining based fluorescence assay; type: functional; conditions: K562, 72 h
How it was run: (§1)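 Cells were grown in DMEM with 10% FBS, penicillin and streptomycin at 37 °C in 5% CO2. Three doses were tested in triplicate for 72 h.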

MCF7 [8] = test: Cytotoxicity against human MCF7 cells assessed as reduction in cell viability after 72 hrs by calcein AM staining based fluorescence assay; type: functional; how it was run: as §1
[9] = biological target: Cyclin-dependent kinase 7 (Homo sapiens, UniProt P50613); test: Inhibition of CDK7 (unknown origin)
[10] = Cell cycle arrest in BrdU pulse-labelled human HCT116 cells assessed as accumulation at late S phase at 125 to 500 nM after 24 hrs by propidium iodide staining based flow cytometry; type: functional; conditions: HCT-116
[11] = Cell cycle arrest in BrdU pulse-labelled human HCT116 cells assessed as accumulation at late G2/M phase at 125 to 500 nM after 24 hrs by propidium iodide staining based flow cytometry; type: functional; conditions: HCT-116
HCT-116 [12] = test: Induction of apoptosis in human HCT116 cells assessed as decrease in MCL-1 expression incubated for 24 hrs by immunoblotting analysis; type: functional, cell-based
How it was run: (§2)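 HCT-116 cells were treated with different doses for 24 h and harvested into Laemmli buffer. Proteins were separated by SDS-PAGE and blotted to nitrocellulose. Membranes were probed overnight with primary antibodies (anti-PARP F-2, anti-Mcl-1 S-19, anti-p53 DO-1), then with peroxidase secondaries. Bands were detected by ECL with a CCD camera, with tubulin as loading control.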

HCT-116 [13] = test: Induction of apoptosis in human HCT116 cells assessed as increase in p53 expression at 250 to 500 nM incubated for 24 hrs by immunoblotting analysis; type: functional, cell-based; how it was run: as §2
G-361 [14] = test: Induction of apoptosis in human G361 cells assessed as caspase7 activation using Ac-DEVD-AMC as substrate at IC50 preincubated for 24 hrs followed by substrate addition measured after 3 hrs by fluorescence assay; type: functional, cell-based
G-361 [15] = test: Induction of apoptosis in human G361 cells assessed as caspase7 activation using Ac-DEVD-AMC as substrate at 5 times IC50 preincubated for 24 hrs followed by substrate addition measured after 3 hrs by fluorescence assay; type: functional, cell-based
[16] = biological target: Casein kinase II (Homo sapiens) (UniProt P67870+P68400+P19784); test: Inhibition of recombinant CK2 (unknown origin) assessed as residual activity at 1 uM relative to control; type: protein-complex assay
[17] = biological target: Serine/threonine-protein kinase TBK1 (Homo sapiens) (UniProt Q9UHD2); test: Inhibition of recombinant TBK1 (unknown origin) assessed as residual activity at 1 uM relative to control
[18] = biological target: SRSF protein kinase 1 (Homo sapiens) (UniProt Q96SB4); test: Inhibition of recombinant SRPK1 (unknown origin) assessed as residual activity at 1 uM relative to control
[19] = biological target: Ribosomal protein S6 kinase alpha-5 (Homo sapiens) (UniProt O75582); test: Inhibition of recombinant MSK1 (unknown origin) assessed as residual activity at 1 uM relative to control
[20] = biological target: Mitogen-activated protein kinase kinase kinase 11 (Homo sapiens) (UniProt Q16584); test: Inhibition of recombinant MLK3 (unknown origin) assessed as residual activity at 1 uM relative to control
[21] = biological target: Receptor-interacting serine/threonine-protein kinase 2 (Homo sapiens) (UniProt O43353); test: Inhibition of recombinant RIPK2 (unknown origin) assessed as residual activity at 1 uM relative to control
[22] = biological target: Protein kinase C alpha type (Homo sapiens) (UniProt P17252); test: Inhibition of recombinant PKCalpha (unknown origin) assessed as residual activity at 1 uM relative to control
[23] = biological target: Glycogen synthase kinase-3 beta (Homo sapiens) (UniProt P49841); test: Inhibition of recombinant GSK3beta (unknown origin) assessed as residual activity at 1 uM relative to control
[24] = biological target: Ribosomal protein S6 kinase beta-1 (Homo sapiens) (UniProt P23443); test: Inhibition of recombinant S6K1 (unknown origin) assessed as residual activity at 1 uM relative to control
[25] = biological target: Serine/threonine-protein kinase 3 (Homo sapiens) (UniProt Q13188); test: Inhibition of recombinant MST2 (unknown origin) assessed as residual activity at 1 uM relative to control
[26] = biological target: Tyrosine-protein kinase Lck (Homo sapiens) (UniProt P06239); test: Inhibition of recombinant LCK (unknown origin) assessed as residual activity at 1 uM relative to control
[27] = biological target: Serine/threonine-protein kinase N2 (Homo sapiens) (UniProt Q16513); test: Inhibition of recombinant PRK2 (unknown origin) assessed as residual activity at 1 uM relative to control
[28] = biological target: Tyrosine-protein kinase JAK2 (Homo sapiens) (UniProt O60674); test: Inhibition of recombinant JAK2 (unknown origin) assessed as residual activity at 1 uM relative to control
[29] = biological target: RAC-alpha serine/threonine-protein kinase (Homo sapiens) (UniProt P31749); test: Inhibition of recombinant PKBalpha (unknown origin) assessed as residual activity at 1 uM relative to control
[30] = biological target: Serine/threonine-protein kinase Sgk1 (Homo sapiens) (UniProt O00141); test: Inhibition of recombinant SGK1 (unknown origin) assessed as residual activity at 1 uM relative to control
MCF7 [31] = test: Cell cycle arrest in BrdU pulse-labelled human MCF7 cells assessed as accumulation at late S phase at 8 to 250 nM after 24 hrs by propidium iodide staining based flow cytometry; type: functional

Chain of Calcium/calmodulin-dependent protein kinase type 1 (Homo sapiens) (Q14012 whole entry, looked up): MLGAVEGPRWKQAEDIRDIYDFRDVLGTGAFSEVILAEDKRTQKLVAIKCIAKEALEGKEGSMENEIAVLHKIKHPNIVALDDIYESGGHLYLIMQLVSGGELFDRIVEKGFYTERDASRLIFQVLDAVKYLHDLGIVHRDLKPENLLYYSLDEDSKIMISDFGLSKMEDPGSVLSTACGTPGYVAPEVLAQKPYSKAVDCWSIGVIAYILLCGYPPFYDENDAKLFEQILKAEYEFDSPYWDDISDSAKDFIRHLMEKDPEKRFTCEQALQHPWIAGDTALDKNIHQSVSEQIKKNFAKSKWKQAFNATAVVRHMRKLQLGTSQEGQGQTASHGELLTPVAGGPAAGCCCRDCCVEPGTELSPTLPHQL
Chain of Mitogen-activated protein kinase kinase kinase 11 (Homo sapiens) (Q16584 whole entry, looked up): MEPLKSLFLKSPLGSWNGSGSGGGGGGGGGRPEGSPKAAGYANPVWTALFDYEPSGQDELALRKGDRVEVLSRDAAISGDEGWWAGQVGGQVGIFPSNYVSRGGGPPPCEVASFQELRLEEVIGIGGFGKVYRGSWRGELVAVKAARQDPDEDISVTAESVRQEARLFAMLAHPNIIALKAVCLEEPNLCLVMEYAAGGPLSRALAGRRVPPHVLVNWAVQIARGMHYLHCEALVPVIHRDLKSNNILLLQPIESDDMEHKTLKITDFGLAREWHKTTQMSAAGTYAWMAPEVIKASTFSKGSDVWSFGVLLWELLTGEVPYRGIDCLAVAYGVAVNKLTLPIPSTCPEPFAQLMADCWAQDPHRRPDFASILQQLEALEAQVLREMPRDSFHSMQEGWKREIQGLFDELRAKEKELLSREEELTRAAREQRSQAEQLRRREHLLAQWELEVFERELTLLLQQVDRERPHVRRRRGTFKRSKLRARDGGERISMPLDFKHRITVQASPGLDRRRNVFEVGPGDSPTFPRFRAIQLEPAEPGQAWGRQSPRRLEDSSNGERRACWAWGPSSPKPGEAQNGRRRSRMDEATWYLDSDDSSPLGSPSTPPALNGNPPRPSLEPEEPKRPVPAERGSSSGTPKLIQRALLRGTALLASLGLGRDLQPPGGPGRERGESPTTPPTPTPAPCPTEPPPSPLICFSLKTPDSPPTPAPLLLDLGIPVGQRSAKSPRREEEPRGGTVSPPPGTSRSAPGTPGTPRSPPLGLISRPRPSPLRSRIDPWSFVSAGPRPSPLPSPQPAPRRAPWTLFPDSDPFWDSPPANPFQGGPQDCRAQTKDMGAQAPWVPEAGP
Chain of Tyrosine-protein kinase Lck (Homo sapiens) (P06239 2-509 limits assumed): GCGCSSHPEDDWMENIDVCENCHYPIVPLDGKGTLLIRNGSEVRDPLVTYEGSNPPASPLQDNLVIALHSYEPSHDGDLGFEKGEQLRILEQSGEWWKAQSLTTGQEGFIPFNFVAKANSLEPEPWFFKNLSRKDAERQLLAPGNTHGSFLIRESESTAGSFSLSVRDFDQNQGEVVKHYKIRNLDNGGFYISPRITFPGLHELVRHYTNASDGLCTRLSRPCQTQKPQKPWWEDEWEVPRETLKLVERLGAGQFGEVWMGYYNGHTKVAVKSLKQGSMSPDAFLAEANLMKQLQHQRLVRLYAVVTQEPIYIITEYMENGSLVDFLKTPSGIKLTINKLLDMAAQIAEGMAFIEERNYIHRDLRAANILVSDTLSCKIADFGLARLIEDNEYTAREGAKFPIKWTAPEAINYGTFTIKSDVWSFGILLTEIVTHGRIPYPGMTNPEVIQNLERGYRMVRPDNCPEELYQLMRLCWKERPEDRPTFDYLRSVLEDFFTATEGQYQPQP
Chain of Serine/threonine-protein kinase N2 (Homo sapiens) (Q16513 whole entry, looked up): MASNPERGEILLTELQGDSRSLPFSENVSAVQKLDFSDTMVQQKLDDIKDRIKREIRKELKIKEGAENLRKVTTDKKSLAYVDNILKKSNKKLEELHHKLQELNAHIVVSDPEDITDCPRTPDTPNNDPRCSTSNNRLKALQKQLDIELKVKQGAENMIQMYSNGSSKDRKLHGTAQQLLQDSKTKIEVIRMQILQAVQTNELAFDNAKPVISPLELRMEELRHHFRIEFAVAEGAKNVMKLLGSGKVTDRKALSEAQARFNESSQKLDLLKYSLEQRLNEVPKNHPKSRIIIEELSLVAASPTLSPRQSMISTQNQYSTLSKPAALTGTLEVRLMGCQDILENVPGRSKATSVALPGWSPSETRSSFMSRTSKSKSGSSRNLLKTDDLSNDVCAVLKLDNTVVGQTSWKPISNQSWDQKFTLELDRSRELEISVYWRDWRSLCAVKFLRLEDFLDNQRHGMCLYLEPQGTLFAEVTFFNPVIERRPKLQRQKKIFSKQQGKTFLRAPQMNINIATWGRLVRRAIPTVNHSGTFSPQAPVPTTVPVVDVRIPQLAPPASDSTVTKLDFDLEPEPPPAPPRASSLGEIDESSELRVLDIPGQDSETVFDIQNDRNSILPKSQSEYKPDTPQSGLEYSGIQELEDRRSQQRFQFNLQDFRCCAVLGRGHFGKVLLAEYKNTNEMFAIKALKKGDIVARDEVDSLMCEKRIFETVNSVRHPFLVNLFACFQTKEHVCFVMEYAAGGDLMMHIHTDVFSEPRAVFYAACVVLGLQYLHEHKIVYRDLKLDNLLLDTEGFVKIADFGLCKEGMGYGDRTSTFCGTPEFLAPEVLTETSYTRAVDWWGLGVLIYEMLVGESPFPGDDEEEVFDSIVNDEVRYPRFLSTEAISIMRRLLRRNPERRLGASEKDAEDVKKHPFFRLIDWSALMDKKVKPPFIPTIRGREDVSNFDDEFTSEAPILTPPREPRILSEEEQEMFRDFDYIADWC
Chain of Serine/threonine-protein kinase 3 (Homo sapiens) (Q13188 whole entry): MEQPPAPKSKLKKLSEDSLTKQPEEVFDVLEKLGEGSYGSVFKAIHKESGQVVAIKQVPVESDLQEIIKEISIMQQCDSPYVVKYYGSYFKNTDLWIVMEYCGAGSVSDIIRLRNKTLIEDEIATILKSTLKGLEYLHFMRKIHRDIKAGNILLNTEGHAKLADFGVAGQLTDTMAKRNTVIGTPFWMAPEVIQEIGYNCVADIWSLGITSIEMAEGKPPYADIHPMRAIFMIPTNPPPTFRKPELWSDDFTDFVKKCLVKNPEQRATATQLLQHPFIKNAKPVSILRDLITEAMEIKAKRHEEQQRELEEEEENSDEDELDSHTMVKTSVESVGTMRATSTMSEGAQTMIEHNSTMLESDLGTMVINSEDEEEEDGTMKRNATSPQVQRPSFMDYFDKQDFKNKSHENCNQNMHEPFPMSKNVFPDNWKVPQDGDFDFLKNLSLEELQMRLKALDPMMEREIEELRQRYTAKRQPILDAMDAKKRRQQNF
Chain of Tyrosine-protein kinase JAK2 (Homo sapiens) (O60674 whole entry): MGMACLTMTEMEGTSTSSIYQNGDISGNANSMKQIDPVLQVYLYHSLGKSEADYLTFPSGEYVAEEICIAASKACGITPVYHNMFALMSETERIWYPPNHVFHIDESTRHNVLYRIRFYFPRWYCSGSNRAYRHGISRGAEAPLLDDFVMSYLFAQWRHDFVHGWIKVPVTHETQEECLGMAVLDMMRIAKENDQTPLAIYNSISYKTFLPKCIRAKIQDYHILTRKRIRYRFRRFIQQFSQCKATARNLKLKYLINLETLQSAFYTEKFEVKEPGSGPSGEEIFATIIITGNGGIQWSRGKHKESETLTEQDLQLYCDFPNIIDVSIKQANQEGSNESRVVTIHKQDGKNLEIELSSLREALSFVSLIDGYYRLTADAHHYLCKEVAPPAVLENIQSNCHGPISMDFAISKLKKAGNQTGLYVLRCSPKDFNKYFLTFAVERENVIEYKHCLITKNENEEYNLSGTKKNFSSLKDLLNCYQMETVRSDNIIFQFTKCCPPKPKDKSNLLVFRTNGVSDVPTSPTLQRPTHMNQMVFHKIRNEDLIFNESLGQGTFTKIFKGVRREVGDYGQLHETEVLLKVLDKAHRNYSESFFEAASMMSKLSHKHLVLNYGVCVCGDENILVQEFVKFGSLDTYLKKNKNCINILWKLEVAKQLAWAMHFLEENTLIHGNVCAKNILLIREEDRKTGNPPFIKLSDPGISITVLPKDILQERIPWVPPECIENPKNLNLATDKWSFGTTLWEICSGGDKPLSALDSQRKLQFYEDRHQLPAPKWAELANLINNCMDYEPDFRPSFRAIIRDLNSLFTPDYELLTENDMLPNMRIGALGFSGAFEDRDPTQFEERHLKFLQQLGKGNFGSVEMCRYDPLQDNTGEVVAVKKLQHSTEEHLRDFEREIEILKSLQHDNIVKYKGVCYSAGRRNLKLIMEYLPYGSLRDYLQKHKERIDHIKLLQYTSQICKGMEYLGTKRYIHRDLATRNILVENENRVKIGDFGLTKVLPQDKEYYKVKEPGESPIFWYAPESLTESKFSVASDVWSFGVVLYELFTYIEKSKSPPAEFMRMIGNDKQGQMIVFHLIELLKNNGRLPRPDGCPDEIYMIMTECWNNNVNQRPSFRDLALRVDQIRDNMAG

With `CC(O)CNc1nc(NCc2ccc(-c3ccccn3)cc2)c2[nH]nc(C(C)C)c2n1` (stereo not drawn) the inhibition [1] was “Active”, the pIC50 [2] was under 5.70 and the pIC50 [3] was 7.68. The pIC50 [4] was 6.11, the Activity [5] was 49% and the Activity [6] was 69%. For the same molecule, the Activity [7] was 77%, the pIC50 (K562) was 7.24 and the Activity (MCF7 [8]) was “Dose-dependent effect”. For the same molecule, the pIC50 (MCF7 [8]; MCF7, 72 h) was 7.57, the pIC50 [9] was 5.56 and the Activity [10] was “Active”. For the same molecule, the Activity [11] was “Active”, the Activity (HCT-116 [12]) was “Dose-dependent effect” and the Activity (HCT-116 [13]) was “Active”. For the same molecule, the Activity (G-361 [14]) was “Active”, the Activity (G-361 [15]) was “Active” and the Activity [16] was 89%. For the same molecule, the Activity [17] was 92%, the Activity [18] was 95% and the Activity [19] was 97%. The Activity [20] was 98%, the Activity [21] was over 100% and the Activity [22] was over 100%. For the same molecule, the Activity [23] was over 100%, the Activity [24] was over 100% and the Activity [25] was over 100%. For the same molecule, the Activity [26] was over 100%, the Activity [27] was over 100% and the Activity [28] was over 100%. The Activity [29] was over 100%, the Activity [30] was over 100% and the Activity (MCF7 [31]) was “Active”.
